Test results taken from ChEMBL document CHEMBL5715953, “A Potent, Selective, and Cell-Active Inhibitor of Human Type I Protein Arginine Methyltransferases” (ACS Chem Biol, 2016).
Activity calls are given as the source filed them. The rule behind the calls is not given here.

Experiments:
[1] = molecular target: T1, Protein arginine N-methyltransferase 6 (Homo sapiens, UniProt Q96LA8); experiment: Inhibition of human PRMT6 using (3H) methylated biotin labelled peptide as substrate incubated for 30 mins in presence of 3H-SAM by scintillation proximity assay
[2] = molecular target: T2, Histone-arginine methyltransferase CARM1 (Homo sapiens, UniProt Q86X55); experiment: Binding affinity to human PRMT4 assessed as inhibition constant using (3H) methylated biotin labelled peptide as substrate in presence of 3H-SAM by scintillation proximity assay
T2 sequence (Q86X55 whole entry): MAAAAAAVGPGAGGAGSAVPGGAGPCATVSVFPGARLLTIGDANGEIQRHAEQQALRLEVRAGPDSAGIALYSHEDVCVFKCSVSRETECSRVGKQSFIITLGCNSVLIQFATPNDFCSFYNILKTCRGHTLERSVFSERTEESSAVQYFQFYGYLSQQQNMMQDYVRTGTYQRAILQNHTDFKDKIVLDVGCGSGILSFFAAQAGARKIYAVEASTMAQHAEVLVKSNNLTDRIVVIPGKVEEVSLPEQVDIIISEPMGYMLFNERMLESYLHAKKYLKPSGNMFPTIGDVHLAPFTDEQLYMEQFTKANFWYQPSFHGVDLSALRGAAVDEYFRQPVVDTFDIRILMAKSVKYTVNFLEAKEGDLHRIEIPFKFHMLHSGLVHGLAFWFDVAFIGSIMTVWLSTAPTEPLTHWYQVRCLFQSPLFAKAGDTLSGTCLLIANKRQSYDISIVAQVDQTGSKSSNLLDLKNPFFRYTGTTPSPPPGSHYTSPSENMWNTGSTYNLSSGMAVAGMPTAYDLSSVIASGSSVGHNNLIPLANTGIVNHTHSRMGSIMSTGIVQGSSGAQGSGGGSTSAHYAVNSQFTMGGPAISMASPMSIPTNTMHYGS

[3] = molecular target: Growth/differentiation factor 2 (Homo sapiens) (UniProt Q9UK05)
[4] = molecular target: AT-rich interactive domain-containing protein 4A (Homo sapiens) (UniProt P29374)
[5] = molecular target: T2, Histone-arginine methyltransferase CARM1; experiment: Inhibition of human PRMT4 assessed as inhibition constant using peptide as substrate
[6] = molecular target: Staphylococcal nuclease domain-containing protein 1 (Homo sapiens) (UniProt Q7KZF4)
[7] = molecular target: Tudor domain-containing protein 3 (Homo sapiens) (UniProt Q9H7E2)
[8] = molecular target: RNA-binding protein FXR1 (Homo sapiens) (UniProt P51114)
[9] = molecular target: T3, Protein arginine N-methyltransferase 8 (Homo sapiens, UniProt Q9NR22); experiment: Binding affinity to human PRMT8 assessed as inhibition constant using (3H) methylated biotin labelled peptide as substrate in presence of 3H-SAM by scintillation proximity assay
How it was run: (§1)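 Scintillation proximity assay: 3H-SAM as methyl donor, with non-tritiated SAM added when needed. The 3H-methylated biotinylated peptide is captured on streptavidin/scintillant-coated plates and read as counts per minute. IC50 comes from compound titration under balanced conditions, with substrate and cofactor at their Km values. Run in triplicate, mean ± SD. Ki is derived from IC50. A lower enzyme level (5 nM) is used for some potent compounds.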

HEK293 [10] = experiment: Cytotoxicity in human HEK293 cells assessed as inhibition of cell growth at 1 uM incubated for 4 days by phase contrast cell imaging analysis; type: toxicity, cell-based; settings: hek293, 96 h, time 4 day
Peregrin (Homo sapiens) = Peregrin (Homo sapiens) (UniProt P55201)
[11] = molecular target: T1, Protein arginine N-methyltransferase 6; experiment: Inhibition of human PRMT6 assessed as inhibition constant using peptide as substrate
[12] = molecular target: T2, Histone-arginine methyltransferase CARM1; experiment: Inhibition of human PRMT4 using (3H) methylated biotin labelled peptide as substrate in presence of 3H-SAM by scintillation proximity assay
How it was run: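 Scintillation proximity assay: 3H-SAM as methyl donor, with non-tritiated SAM added when needed. The 3H-methylated biotinylated peptide is captured on streptavidin/scintillant-coated plates and read as counts per minute. IC50 comes from compound titration under balanced conditions, with substrate and cofactor at their Km values. Run in triplicate, mean ± SD. Ki is derived from IC50.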

[13] = molecular target: T3, Protein arginine N-methyltransferase 8; experiment: Inhibition of human PRMT8 assessed as inhibition constant using peptide as substrate
[14] = molecular target: T3, Protein arginine N-methyltransferase 8; experiment: Inhibition of human PRMT8 using (3H) methylated biotin labelled peptide as substrate in presence of 3H-SAM by scintillation proximity assay; how it was run: as §1
MCF7 = experiment: Antiproliferative activity against human MCF7 cells assessed as decrease in cell number at 0.1 uM incubated for 10 days by vybrant dye cycle green/ Enzo-nuclear-ID red staining based live cell imaging analysis relative to control; type: functional; parameters: scale not given: the % may be the effect or the level left; settings: time 10 day
HEK293 [15] = settings: Homo sapiens, dose 333.0 nM, time 20.0 hrs
[16] = molecular target: E3 ubiquitin-protein ligase UHRF1 (Homo sapiens) (UniProt Q96T88)
HEK293 [17] = settings: Homo sapiens, dose 1000.0 nM, time 20.0 hrs
[18] = molecular target: T2, Histone-arginine methyltransferase CARM1; experiment: Inhibition of human PRMT4 assessed as inhibition constant in presence of cofactor SAM
[19] = molecular target: T1, Protein arginine N-methyltransferase 6; experiment: Inhibition of human PRMT6 assessed as inhibition constant in presence of cofactor SAM
[20] = molecular target: T3, Protein arginine N-methyltransferase 8; experiment: Inhibition of human PRMT8 assessed as inhibition constant in presence of cofactor SAM
[21] = molecular target: WD repeat-containing protein 5 (Homo sapiens) (UniProt P61964)
[22] = molecular target: Polycomb protein EED (Homo sapiens) (UniProt O75530)
HFF = experiment: Cytotoxicity in human HFF cells assessed as cell confluency at <=1 uM incubated for 96 hrs by phase contrast cell imaging analysis; type: toxicity, cell-based

T3 sequence (Q9NR22 whole entry): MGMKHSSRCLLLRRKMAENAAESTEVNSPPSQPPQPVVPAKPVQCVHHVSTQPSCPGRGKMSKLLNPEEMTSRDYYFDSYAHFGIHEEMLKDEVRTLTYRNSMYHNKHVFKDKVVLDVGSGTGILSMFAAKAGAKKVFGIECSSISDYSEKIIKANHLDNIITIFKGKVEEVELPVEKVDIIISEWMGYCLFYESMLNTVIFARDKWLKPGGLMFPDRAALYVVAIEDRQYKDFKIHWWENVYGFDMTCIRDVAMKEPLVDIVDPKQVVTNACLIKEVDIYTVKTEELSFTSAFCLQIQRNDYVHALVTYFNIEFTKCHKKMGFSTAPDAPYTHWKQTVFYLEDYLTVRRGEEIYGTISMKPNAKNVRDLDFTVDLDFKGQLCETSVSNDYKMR
T1 sequence (Q96LA8 whole entry): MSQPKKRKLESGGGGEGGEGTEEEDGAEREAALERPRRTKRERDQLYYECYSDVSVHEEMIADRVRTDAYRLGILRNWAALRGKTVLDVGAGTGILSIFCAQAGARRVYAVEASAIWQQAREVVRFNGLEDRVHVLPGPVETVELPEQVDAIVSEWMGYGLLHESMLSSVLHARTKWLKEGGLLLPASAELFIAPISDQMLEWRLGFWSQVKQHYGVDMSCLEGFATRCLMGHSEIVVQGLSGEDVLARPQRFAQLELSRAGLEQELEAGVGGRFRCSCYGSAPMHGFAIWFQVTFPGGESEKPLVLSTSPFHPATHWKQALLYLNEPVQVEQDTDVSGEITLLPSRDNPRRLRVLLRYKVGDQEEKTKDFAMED
Growth/differentiation factor 2 (Homo sapiens), sequence (Q9UK05 whole entry, the tested form may be a part): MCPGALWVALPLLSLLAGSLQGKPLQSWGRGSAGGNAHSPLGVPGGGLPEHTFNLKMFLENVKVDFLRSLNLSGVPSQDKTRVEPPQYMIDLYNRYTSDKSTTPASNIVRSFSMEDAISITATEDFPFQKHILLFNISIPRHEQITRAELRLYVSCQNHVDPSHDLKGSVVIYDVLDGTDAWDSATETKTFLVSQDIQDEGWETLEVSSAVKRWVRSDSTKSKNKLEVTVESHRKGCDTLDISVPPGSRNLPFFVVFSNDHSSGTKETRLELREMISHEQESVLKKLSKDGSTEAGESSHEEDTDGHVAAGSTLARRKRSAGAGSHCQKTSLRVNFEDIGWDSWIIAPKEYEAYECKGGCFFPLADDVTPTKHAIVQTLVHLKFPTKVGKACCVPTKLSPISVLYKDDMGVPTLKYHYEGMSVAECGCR
AT-rich interactive domain-containing protein 4A (Homo sapiens), sequence (P29374 whole entry, the tested form may be a part): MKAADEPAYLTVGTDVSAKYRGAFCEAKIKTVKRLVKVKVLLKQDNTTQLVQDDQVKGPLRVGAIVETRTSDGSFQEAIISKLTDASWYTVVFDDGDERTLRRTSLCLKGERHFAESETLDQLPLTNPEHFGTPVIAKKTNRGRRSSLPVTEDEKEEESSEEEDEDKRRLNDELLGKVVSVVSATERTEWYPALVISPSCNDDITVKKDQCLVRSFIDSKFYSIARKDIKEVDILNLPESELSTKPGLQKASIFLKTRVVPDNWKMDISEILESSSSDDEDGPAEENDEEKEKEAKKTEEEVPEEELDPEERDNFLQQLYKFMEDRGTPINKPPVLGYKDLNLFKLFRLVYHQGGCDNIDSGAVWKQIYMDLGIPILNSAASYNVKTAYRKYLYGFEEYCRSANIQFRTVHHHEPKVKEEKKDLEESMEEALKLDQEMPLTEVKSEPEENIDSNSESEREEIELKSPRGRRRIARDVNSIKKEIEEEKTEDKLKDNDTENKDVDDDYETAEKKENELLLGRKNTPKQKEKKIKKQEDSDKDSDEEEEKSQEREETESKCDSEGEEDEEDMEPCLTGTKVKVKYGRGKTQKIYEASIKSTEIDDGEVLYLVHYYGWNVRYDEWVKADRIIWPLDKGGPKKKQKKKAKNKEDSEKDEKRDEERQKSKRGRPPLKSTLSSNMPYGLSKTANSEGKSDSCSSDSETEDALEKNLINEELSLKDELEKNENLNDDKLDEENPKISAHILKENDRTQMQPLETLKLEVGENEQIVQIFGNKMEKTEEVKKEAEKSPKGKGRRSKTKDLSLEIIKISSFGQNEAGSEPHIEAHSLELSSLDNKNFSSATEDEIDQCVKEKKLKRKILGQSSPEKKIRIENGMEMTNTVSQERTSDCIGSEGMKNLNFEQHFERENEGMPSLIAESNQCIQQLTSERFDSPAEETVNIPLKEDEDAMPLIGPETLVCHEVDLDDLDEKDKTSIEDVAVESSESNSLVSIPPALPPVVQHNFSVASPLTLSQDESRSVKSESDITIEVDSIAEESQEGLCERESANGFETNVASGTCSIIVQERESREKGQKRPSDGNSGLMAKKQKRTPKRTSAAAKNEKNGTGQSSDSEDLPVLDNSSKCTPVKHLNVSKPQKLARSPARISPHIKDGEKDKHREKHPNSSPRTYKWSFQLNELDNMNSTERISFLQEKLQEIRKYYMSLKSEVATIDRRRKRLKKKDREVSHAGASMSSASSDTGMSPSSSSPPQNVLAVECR
Polycomb protein EED (Homo sapiens), sequence (O75530 2-441 limits assumed): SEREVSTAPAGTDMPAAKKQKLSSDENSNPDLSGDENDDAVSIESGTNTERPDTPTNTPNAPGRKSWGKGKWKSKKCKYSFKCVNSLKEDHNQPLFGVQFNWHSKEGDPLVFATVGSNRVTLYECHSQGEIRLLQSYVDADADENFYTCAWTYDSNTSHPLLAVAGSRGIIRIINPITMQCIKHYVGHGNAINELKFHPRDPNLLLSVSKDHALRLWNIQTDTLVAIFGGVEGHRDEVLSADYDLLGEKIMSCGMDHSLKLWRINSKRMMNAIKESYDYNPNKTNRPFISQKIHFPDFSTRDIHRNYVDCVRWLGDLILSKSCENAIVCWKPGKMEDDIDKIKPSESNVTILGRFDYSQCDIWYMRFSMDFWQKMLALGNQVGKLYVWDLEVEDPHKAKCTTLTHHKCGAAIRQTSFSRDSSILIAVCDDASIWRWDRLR
Staphylococcal nuclease domain-containing protein 1 (Homo sapiens), sequence (Q7KZF4 whole entry, the tested form may be a part): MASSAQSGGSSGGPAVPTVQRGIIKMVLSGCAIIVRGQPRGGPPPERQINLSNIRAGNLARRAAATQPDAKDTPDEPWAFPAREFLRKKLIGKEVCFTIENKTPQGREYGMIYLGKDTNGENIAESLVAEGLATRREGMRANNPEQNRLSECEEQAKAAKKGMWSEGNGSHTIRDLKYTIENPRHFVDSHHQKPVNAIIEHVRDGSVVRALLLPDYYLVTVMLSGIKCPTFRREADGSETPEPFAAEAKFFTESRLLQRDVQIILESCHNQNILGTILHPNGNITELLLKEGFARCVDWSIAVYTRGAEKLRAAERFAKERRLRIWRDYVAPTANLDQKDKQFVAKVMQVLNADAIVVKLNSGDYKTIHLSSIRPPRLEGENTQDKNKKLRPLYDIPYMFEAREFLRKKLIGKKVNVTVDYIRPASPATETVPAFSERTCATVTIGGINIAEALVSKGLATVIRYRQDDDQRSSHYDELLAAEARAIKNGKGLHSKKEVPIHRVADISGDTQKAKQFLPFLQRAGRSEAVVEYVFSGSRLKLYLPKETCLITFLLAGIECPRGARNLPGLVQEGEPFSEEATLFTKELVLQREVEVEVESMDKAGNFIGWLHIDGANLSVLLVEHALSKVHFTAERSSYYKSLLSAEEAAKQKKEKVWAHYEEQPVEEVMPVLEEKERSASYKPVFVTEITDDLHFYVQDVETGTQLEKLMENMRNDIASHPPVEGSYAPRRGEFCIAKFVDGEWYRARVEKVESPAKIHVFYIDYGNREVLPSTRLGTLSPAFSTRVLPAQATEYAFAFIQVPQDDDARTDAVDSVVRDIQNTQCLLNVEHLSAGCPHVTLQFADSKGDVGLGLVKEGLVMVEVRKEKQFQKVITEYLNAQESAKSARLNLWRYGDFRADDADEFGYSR
RNA-binding protein FXR1 (Homo sapiens), sequence (P51114 whole entry): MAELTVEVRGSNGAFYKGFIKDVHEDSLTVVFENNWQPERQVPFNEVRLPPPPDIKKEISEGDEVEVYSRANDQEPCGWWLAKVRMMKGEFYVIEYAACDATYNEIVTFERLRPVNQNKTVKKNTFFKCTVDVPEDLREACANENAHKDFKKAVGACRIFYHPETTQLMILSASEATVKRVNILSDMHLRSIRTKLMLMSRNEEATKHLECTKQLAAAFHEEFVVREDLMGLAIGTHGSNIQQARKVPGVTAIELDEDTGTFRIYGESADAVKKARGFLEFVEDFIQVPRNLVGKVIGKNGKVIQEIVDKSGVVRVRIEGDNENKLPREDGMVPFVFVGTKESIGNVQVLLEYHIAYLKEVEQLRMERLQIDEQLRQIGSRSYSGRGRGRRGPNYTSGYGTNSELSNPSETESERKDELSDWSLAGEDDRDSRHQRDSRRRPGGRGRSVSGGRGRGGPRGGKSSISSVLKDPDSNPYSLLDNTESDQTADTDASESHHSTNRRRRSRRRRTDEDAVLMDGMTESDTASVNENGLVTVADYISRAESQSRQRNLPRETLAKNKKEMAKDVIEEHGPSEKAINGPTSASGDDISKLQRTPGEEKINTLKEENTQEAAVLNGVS

For CC(C)Oc1ccc(-c2c[nH]cc2CN(C)CCN)cc1, the IC50 [1] was “Not Active”, the Ki [2] was 23 nM and the ΔTm [3] was -3 °C. For the same compound, the deltaTm [4] was “inactive”, the IC50 [5] was “Not Active” and the deltaTm [6] was “inactive”. The deltaTm [7] was “inactive”, the deltaTm [8] was “inactive” and the Ki [9] was 1.3 nM. For the same compound, the Activity (HEK293 [10]) was “Toxic”, the ΔTm (Peregrin (Homo sapiens)) was -0.3 °C and the IC50 [11] was “Not Active”. For the same compound, the IC50 [12] was 83 nM, the IC50 [13] was “Not Active” and the IC50 [14] was 5 nM. For the same compound, the Activity (MCF7) was 30%, the inhibition (HEK293 [15]) was “Active” and the ΔTm [16] was -1.5 °C. The inhibition (HEK293 [17]) was “Active”, the IC50 [18] was “Not Active” and the IC50 [19] was “Not Active”. For the same compound, the IC50 [20] was “Not Active”, the ΔTm [21] was -1.3 °C and the deltaTm [22] was “inactive”. For the same compound, the Activity (HFF) was “Non-Toxic”.
